Experimental data collected from several papers.
Protocols differ between the studies behind these lines.
ABL1 F317I phosphorylated: Tyrosine-protein kinase ABL1, phosphorylated (ABL1, Homo sapiens, UniProt P00519, F317I)
ABL1 T315I: Tyrosine-protein kinase ABL1 (ABL1, Homo sapiens, UniProt P00519, T315I)
ABL1 F317L phosphorylated: Tyrosine-protein kinase ABL1, phosphorylated (ABL1, Homo sapiens, UniProt P00519, F317L)
ABL1 non-phosphorylated: Tyrosine-protein kinase ABL1, non-phosphorylated (ABL1, Homo sapiens, UniProt P00519)
ABL1 Q252H phosphorylated: Tyrosine-protein kinase ABL1, phosphorylated (ABL1, Homo sapiens, UniProt P00519, Q252H)
ABL1 M351T: Tyrosine-protein kinase ABL1 (ABL1, Homo sapiens, UniProt P00519, M351T)
ABL1: Tyrosine-protein kinase ABL1 (ABL1, Homo sapiens, UniProt P00519)

`COc1cnc(Nc2cccc(S(N)(=O)=O)c2)nc1N1CCN(c2ccccc2)C(=O)C1` has a remaining binding of 96% (ABL1 F317I phosphorylated; binding, competition with immobilised ligand; 1 µM).
`COc1cc2ncnc(Nc3ccc(Oc4ccccc4)c(C)c3C)c2cc1OC` gave an inhibition of 8% (ABL1 T315I; enzyme activity, inhibitor; 1 µM).
The remaining binding of `O=C(Nc1c[nH]nc1C(=O)NC1CCNCC1)c1cc(F)cc(F)c1` is reported as 100% (ABL1 F317L phosphorylated; binding, competition with immobilised ligand; 1 µM).
For `CCN1CCN(Cc2ccc(C(=O)Nc3ccc(C)c(Oc4ccc5c(c4)CC(=O)N5)c3)cc2C(F)(F)F)CC1`, the remaining binding was 2.1% (ABL1 non-phosphorylated; binding, competition with immobilised ligand; 1 µM).
`O=C(c1ccc(Nc2ncc(Cl)c(-c3ccc(Cl)s3)n2)cc1)N1CCC(N2CCCC2)CC1` gave a remaining binding of 4.2% (ABL1 Q252H phosphorylated; binding, competition with immobilised ligand; 1 µM).
The inhibition of `CNc1cccc2cc(C(=O)Nc3ccc(C(=O)O)cc3)c(=O)[nH]c12` is reported as 1.3% (ABL1 T315I; enzyme activity, inhibitor; 10 µM).
The activity vs control of `Cc1cc(NC(=O)c2cccc3cc(-c4cccc5[nH]nc(N)c45)ccc23)ccc1F` is reported as 89% (ABL1 M351T; enzyme activity, inhibitor; 0.1 µM).
With `N[C@@H]1CCN(c2nccc(-c3cnn4ncccc34)n2)C1` the remaining binding was 100% (Tyrosine-protein kinase ABL1 (ABL1, Homo sapiens, UniProt P00519, F317L); binding; 1 µM).
`COc1cc(-c2cc(-c3ccc(N4CCNCC4)cc3)cnc2N)cc(OC)c1OC` gave an inhibition of 86% (ABL1 M351T; enzyme activity, inhibitor; 0.1 µM).
The remaining binding of `Cc1cc(C)c(-n2ccn3nc(-c4cccnc4)cc23)cc1NC(=O)c1cc(C#N)cc(S(F)(F)(F)(F)F)c1` is reported as 63.3% (ABL1 F317L phosphorylated; cell-free assay, competition with immobilised ligand; 0.1 µM).
`COc1cc2ncnc(Nc3ccc(Oc4ccccc4)cc3C)c2cc1OC` has an inhibition of 5% (Tyrosine-protein kinase ABL1 (ABL1, Homo sapiens, UniProt P00519, E255K); enzyme activity, inhibitor; 1 µM).
With `COc1ncc2cc3ccccc3nc2c1C#N` the remaining binding was 100% (Tyrosine-protein kinase ABL1, phosphorylated (ABL1, Homo sapiens, UniProt P00519, E255K); cell-free assay, competition with immobilised ligand; 5 µM).
With `CCOC(=O)c1cc2cc(-c3cc(C(=O)NCc4ccc(C(=O)O)cc4)nn3C)ccc2[nH]1` the remaining binding was 92% (Tyrosine-protein kinase ABL1, phosphorylated (ABL1, Homo sapiens, UniProt P00519, T315I); cell-free assay, competition with immobilised ligand; 0.1 µM).
`CCCOc1ccc(OC)c(F)c1C(=O)c1ccc(C(=O)N[C@@H]2CNC[C@H]2NC(=O)c2ccc3[nH]ncc3c2)cc1` has a remaining activity of 107% (Tyrosine-protein kinase ABL1 (ABL1, Homo sapiens, UniProt P00519, H396P); enzyme activity, inhibitor; 10 µM).
The remaining binding of `O=C(N1CCS(=O)(=O)CC1)N1C[C@H](c2ccc(OC(F)(F)F)cc2)C[C@H](c2nc(C3CC3)no2)C1` is reported as 100% (Tyrosine-protein kinase ABL1, phosphorylated (ABL1, Homo sapiens, UniProt P00519, H396P); cell-free assay, competition with immobilised ligand; 1 µM).
`C[C@@H]1CCN(C(=O)CC#N)C[C@@H]1N(C)c1ncnc2[nH]ccc12` has a remaining signal of 101% (ABL1; cell-free assay, inhibitor; 0.5 µM).
`Cc1ccc(C(=O)NCc2ccsc2)cc1C#Cc1cn(C(C)C)c2ncnc(N)c12` has an activity vs control of 6% (ABL1 T315I; enzyme activity, inhibitor; 1 µM).
With `Cc1cnc(NC2CCOCC2)nc1-n1cnc(C(=O)NC(CN)c2cc(F)cc(Cl)c2)c1` (centres unmarked) the remaining activity was 115% (ABL1 T315I; enzyme activity, inhibitor, radiometric; 1 µM).
With `c1cncc(-c2cccc(Nc3nccc(NC4CCCCC4)n3)c2)c1` the remaining binding was 100% (ABL1 F317I phosphorylated; binding, competition with immobilised ligand; 10 µM).
For `CC(C)c1ccc(NC(=O)c2cccs2)c(-c2nc3ccccc3[nH]c2=O)c1`, the activity vs control was 115% (ABL1; enzyme activity, inhibitor; 1 µM).
`Cc1cnc(Nc2ccc(C(=O)N3CCC(N4CCCC4)CC3)cc2)nc1-c1cc2ccccc2s1` gave a remaining binding of 21% (ABL1 F317L phosphorylated; binding, competition with immobilised ligand; 1 µM).
For `O=C1NC(=O)c2cc(Nc3ccc(F)cc3)c(Nc3ccc(F)cc3)cc21`, the remaining signal was 95.7% (ABL1; cell-free assay; 0.5 µM).
The remaining binding of `O=C(NCCCN1CCOCC1)c1ccc(Nc2ncc(Cl)c(-c3ccc(Cl)s3)n2)cc1` is reported as 29% (ABL1 Q252H phosphorylated; binding, competition with immobilised ligand; 1 µM).
With `CN(C)C(=O)Cn1cc(-c2nc(C3(c4ccc(-c5cnc(N)nc5)cc4)CC3)no2)cn1` the remaining binding was 55% (Tyrosine-protein kinase ABL1, non-phosphorylated (ABL1, Homo sapiens, UniProt P00519, F317L); cell-free assay, competition with immobilised ligand; 1 µM).
The remaining binding of `C=CC(=O)N1CCC(C(=O)NCC(=O)N2CCN(c3nc(-c4cnc(N)nc4C(F)F)nc(N4CCOCC4)n3)CC2)CC1` is reported as 100% (ABL1 F317L phosphorylated; binding, competition with immobilised ligand; 1 µM).
`Cc1nccc(COC(=O)N2C[C@@H]3[C@@H](CNC(=O)c4ccc5[nH]nnc5c4)[C@@H]3C2)n1` gave a remaining binding of 93% (ABL1 Q252H phosphorylated; cell-free assay, competition with immobilised ligand; 1 µM).
`C[S+]([O-])c1ccc(-c2nc(-c3ccncc3)c(-c3ccc(F)cc3)[nH]2)cc1` (centres unmarked) has a remaining signal of 97% (ABL1; cell-free assay; 0.5 µM).
`Nc1ncnc2occ(-c3ccc(NC(=O)Nc4cc(C(F)(F)F)ccc4F)cc3)c12` has a remaining signal of 0.1% (Tyrosine-protein kinase ABL1, phosphorylated (ABL1, Homo sapiens, UniProt P00519); cell-free assay, inhibitor; 20 µM).
`Nc1cnc(N2CCc3cc(S(=O)(=O)Nc4c(F)cc(Cl)cc4F)cc(N4CCCC4=O)c32)nc1` gave a remaining binding of 98% (ABL1 Q252H phosphorylated; cell-free assay, competition with immobilised ligand; 1 µM).
For `Cc1ccc(NC(=O)c2ccc(C)c(C(F)(F)F)c2)cc1C#Cc1nn(C2CCC(O)CC2)c2ncnc(N)c12` (centres unmarked), the remaining signal was -3% (ABL1; cell-free assay; 10 µM).
`c1nc2c(Nc3ccc4c(c3)OCCO4)nc(Nc3ccc4c(c3)OCCO4)nc2[nH]1` has an activity vs control of 2.1% (ABL1 non-phosphorylated; enzyme activity, inhibitor; 10 µM).
For `Cc1nc(Cc2cccc(C(F)(F)F)c2)sc1-c1ccc(C(N)=O)nc1`, the remaining binding was 83% (ABL1 F317I phosphorylated; binding; 1 µM).
With `N#CCCc1ccc2c(c1)-c1[nH]c3ccc([N+](=O)[O-])cc3c1CC(=O)N2` the remaining signal was 47.8% (ABL1; cell-free assay; 0.5 µM).
For `CO[C@@H](C)c1c(Nc2ccc([C@H](N(C)C(=O)C3CCS(=O)(=O)CC3)C(F)(F)F)cc2)cnc2cc(Cl)nn12`, the remaining binding was 100% (ABL1 F317I phosphorylated; binding; 1 µM).
With `CCOC(=O)c1c(C)[nH]c(/C=C2\C(=O)Nc3ccccc32)c1C` the remaining signal was 95.4% (ABL1; cell-free assay; 0.5 µM).
